The source made the active and inactive calls. No cut-off for these calls is given here.
Tests used:
RAW264.7 [1] = assay: Activation of RXR/LXR heterodimer in mouse RAW264.7 cells assessed as increase in ABCA1 protein level at 10 uM after 24 hrs in presence of T0901317 by Western blotting analysis; format: cell-based
[2] = target: T1, Peroxisome proliferator-activated receptor delta (Homo sapiens) (UniProt Q03181); assay: Activation of PPARdelta (unknown origin) by receptor-CBP cofactor complex formation assay
T1 sequence (whole entry): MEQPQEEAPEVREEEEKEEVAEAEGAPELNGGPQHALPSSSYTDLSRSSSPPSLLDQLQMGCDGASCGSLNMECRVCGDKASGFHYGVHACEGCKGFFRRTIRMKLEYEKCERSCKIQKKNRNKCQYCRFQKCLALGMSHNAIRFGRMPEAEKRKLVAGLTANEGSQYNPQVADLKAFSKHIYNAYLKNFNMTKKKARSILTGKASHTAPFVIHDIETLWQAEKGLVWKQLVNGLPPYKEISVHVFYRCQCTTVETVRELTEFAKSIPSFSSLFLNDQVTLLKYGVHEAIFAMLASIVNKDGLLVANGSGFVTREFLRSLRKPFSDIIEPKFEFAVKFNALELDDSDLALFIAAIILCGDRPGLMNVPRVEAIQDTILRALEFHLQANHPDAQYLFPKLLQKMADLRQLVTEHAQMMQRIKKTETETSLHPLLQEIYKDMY
How it was run: (§1)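 Cell-free cofactor recruitment ELISA: ligand-dependent binding of PPAR isotypes to CBP, detected by HRP-conjugated anti-PPAR antibody at OD450. Full agonists GW7647 (α), GW1929 (γ), GW501516 (δ) define 100%, vehicle 0%; efficacy as maximum B/Bmax% and potency as EC50.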

[3] = target: T2, Peroxisome proliferator-activated receptor gamma (Homo sapiens) (UniProt P37231); assay: Activation of PPARgamma (unknown origin) by receptor-CBP cofactor complex formation assay; how it was run: as §1
T2 sequence (whole entry): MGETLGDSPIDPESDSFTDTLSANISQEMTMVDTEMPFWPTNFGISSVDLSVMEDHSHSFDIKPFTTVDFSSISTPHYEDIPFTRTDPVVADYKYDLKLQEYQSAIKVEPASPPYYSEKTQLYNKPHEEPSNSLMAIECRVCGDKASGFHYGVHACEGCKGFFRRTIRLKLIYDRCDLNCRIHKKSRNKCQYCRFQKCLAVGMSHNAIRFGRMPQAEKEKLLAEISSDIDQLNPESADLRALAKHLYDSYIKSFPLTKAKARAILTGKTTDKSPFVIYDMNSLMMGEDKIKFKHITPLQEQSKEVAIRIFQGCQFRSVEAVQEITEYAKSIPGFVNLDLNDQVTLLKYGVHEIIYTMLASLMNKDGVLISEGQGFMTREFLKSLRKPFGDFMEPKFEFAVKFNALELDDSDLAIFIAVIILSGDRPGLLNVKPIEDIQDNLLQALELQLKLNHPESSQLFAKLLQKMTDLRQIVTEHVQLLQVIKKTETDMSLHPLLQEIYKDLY

RAW264.7 [4] = assay: Activation of RXR/LXR heterodimer in mouse RAW264.7 cells assessed as increase in ABCA1 protein level at 10 uM after 24 hrs by Western blotting analysis; format: cell-based
[5] = target: T3, Retinoic acid receptor alpha (Homo sapiens) (UniProt P10276); assay: Activation of human RAR-alpha expressed in HEK293 cells coexpressing with tk-betaRE-Luc after 24 hrs by luciferase reporter gene assay; format: cell-based
T3 sequence (whole entry): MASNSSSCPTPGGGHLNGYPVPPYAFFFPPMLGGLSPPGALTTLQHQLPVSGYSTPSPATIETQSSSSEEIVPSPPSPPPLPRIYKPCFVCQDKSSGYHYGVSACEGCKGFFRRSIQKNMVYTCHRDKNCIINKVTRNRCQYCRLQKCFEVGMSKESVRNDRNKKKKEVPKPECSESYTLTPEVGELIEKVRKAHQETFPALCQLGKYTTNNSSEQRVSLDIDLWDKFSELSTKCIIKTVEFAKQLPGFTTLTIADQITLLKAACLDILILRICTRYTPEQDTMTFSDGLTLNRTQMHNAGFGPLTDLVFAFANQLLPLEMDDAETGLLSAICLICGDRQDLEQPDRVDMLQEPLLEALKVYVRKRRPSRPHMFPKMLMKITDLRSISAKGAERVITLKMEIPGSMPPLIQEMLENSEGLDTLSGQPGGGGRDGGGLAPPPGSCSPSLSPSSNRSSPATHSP
How it was run: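 Calcium phosphate transfection of HEK293 cells with 30 ng pCMX-hRAR-α, 120 ng tk-βRE-Luc and 30 ng pCMX-β-gal plus carrier pUC18 (600 ng DNA per well). Cells were washed 8 h later and incubated with compound in 10% FBS medium. Luciferase was normalized to β-galactosidase; triplicate or quadruplicate, representative of three experiments.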

[6] = target: T4, Oxysterols receptor LXR-alpha (Homo sapiens) (UniProt Q13133); assay: Activation of human LXR-alpha expressed in HEK293 cells coexpressing with pGL4.1-DR4-Luc after 24 hrs by luciferase reporter gene assay; format: cell-based
T4 sequence (whole entry): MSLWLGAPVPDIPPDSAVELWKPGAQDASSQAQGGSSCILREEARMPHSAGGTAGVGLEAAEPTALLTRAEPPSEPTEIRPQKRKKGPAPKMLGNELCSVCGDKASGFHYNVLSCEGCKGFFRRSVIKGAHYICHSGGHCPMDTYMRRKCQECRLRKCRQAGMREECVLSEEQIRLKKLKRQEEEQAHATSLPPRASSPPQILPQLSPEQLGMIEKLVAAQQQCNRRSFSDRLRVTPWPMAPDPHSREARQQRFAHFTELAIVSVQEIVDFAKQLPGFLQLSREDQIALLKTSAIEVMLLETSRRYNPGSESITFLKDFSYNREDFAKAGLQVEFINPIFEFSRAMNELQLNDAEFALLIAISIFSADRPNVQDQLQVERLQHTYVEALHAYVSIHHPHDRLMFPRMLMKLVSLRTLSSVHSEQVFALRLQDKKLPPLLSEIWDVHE

Activity [2]: inactive | Activity [3]: inactive | Activity [5]: inactive | Activity [6]: inactive
Structure (SMILES): CC(C)=CCc1cc([C@@H]2CC(=O)c3ccc(O)c(CC=C(C)C)c3O2)cc2c1OC(C(C)(C)O)C2 (stereo partly specified)
Activity (RAW264.7 [1]): Active | Activity (RAW264.7 [4]): Active

— ChEMBL document CHEMBL3351942, “Rexinoids isolated from Sophora tonkinensis with a gene expression profile distinct from the synthetic rexinoid bexarotene” (J Nat Prod, 2014)
